Experimental findings from ChEMBL document CHEMBL3352121, “Modulation of Activity Profiles for Largazole-Based HDAC Inhibitors through Alteration of Prodrug Properties” (ACS Med Chem Lett, 2014) are described below.

Molecules are shown by their SMILES. A value given as a limit tells only on which side of the number the result lay.

In general, inhibition refers to how much of the control response was suppressed. A word on the IC50: it is the concentration that gives 50% inhibition.

Assay [1] addresses T1, Histone deacetylase 7 (Homo sapiens) (UniProt Q8WUI4).
T1 sequence (whole entry): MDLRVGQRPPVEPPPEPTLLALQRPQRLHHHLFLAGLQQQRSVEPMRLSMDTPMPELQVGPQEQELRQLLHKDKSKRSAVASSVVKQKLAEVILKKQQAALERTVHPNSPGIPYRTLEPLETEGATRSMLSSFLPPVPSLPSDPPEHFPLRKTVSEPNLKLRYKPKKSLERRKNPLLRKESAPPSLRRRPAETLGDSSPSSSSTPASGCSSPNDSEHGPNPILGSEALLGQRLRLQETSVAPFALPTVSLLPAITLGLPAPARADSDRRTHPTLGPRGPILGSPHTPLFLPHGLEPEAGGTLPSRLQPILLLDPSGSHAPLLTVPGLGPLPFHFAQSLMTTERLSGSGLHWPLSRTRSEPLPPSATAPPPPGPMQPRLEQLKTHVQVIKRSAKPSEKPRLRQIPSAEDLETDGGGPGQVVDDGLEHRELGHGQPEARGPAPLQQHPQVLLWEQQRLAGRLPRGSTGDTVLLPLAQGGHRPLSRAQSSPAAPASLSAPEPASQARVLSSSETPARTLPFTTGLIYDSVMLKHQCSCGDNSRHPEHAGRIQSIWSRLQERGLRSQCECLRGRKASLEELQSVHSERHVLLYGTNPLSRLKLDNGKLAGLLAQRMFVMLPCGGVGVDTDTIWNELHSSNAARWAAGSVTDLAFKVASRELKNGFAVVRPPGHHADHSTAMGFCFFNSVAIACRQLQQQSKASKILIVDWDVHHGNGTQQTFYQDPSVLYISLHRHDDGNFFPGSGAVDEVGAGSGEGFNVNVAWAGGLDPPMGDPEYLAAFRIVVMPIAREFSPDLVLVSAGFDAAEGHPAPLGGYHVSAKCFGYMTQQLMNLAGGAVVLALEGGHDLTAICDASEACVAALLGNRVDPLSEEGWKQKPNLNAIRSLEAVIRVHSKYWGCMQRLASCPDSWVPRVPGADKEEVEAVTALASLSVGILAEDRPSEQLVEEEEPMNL
The experiment in a line: Inhibition of HDAC7 (unknown origin) at 1 uM incubated for 30 mins in presence of BSA and DTT by fluorescence assay. In outline: (§1)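 Purified HDAC isoforms were tested up to a maximum of 1 μM. IC50 values are averages of duplicate experiments. Disulfide compounds were pretreated with DTT to reduce the disulfide bond.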

The target in assay [2] is T2, Histone deacetylase 8 (Homo sapiens) (UniProt Q9BY41).
T2 sequence (whole entry): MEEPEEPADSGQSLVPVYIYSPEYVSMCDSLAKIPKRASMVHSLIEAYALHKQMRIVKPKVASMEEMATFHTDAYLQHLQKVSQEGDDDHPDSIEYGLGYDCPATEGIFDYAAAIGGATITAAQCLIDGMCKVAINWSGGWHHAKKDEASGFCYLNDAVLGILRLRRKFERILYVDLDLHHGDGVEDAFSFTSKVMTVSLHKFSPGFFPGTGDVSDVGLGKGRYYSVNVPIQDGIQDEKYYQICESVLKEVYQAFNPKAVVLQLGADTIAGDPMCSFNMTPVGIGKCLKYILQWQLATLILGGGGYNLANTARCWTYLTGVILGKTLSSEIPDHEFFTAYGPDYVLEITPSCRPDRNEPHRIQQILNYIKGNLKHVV
The experiment in a line: Inhibition of HDAC8 (unknown origin) at 1 uM incubated for 30 mins in presence of BSA and DTT by fluorescence assay. The method, boiled down: as §1

The target in assay [3] is T3, Histone deacetylase 5 (Homo sapiens, UniProt Q9UQL6). Put plainly: Inhibition of HDAC5 (unknown origin) at 1 uM incubated for 30 mins in presence of BSA and DTT by fluorescence assay. In outline: as §1
In assay [4] the target is T4, Histone deacetylase 9 (Homo sapiens, UniProt Q9UKV0). The experiment in a line: Inhibition of HDAC9 (unknown origin) at 1 uM incubated for 30 mins in presence of BSA and DTT by fluorescence assay. In outline: as §1
Assay [5] addresses T5, Protein deacetylase HDAC6 (Homo sapiens) (UniProt Q9UBN7).
T5 sequence (whole entry): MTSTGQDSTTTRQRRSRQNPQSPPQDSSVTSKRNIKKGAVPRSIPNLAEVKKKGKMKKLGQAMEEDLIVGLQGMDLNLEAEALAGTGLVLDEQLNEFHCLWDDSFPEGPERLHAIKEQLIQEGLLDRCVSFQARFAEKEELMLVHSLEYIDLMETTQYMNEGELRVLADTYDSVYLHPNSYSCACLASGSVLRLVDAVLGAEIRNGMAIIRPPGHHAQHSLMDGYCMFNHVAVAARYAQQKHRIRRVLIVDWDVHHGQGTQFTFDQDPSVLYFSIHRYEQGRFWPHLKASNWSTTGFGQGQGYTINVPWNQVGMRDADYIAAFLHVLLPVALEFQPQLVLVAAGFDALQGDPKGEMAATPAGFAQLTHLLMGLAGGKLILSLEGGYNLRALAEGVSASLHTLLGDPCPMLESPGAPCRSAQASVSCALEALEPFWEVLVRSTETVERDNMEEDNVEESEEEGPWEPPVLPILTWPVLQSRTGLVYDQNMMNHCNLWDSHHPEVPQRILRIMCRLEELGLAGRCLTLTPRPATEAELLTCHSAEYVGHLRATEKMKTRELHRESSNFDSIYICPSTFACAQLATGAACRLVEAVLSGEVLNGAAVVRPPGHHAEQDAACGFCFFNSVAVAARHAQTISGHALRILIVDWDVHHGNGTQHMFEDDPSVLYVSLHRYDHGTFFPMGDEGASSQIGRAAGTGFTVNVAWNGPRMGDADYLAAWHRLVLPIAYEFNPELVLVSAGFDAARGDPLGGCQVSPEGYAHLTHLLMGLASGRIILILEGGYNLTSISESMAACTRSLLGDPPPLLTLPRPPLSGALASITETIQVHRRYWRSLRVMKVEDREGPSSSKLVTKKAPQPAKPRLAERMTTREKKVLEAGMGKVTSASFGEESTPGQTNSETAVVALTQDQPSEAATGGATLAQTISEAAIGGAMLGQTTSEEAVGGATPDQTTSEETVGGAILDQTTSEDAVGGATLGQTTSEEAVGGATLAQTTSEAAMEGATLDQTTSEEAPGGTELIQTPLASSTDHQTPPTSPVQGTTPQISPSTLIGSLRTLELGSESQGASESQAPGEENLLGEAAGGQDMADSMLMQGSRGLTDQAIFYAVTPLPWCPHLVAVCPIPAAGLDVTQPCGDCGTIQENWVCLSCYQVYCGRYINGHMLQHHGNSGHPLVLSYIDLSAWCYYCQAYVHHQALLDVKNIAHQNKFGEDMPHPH
As to conditions: 1 uM; call rule not given here.

In assay [6] the target is T6, Polyamine deacetylase HDAC10 (Homo sapiens, UniProt Q969S8).
T6 sequence (Q969S8 whole entry): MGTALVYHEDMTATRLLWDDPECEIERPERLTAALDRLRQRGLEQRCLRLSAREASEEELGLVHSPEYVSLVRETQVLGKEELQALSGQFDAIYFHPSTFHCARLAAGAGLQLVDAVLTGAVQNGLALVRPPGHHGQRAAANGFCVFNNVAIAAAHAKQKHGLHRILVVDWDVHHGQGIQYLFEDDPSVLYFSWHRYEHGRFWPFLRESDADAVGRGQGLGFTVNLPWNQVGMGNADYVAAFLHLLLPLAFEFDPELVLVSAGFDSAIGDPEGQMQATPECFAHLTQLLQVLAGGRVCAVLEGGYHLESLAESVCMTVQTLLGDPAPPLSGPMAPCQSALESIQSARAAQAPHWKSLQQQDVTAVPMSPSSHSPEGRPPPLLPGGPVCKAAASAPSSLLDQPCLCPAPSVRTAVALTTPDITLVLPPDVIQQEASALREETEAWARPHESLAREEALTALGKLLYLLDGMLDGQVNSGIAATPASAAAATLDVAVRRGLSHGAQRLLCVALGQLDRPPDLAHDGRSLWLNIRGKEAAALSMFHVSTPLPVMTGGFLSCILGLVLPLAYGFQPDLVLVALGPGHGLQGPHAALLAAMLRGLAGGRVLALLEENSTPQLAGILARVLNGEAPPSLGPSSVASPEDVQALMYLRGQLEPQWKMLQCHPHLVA
The experiment in a line: Inhibition of HDAC10 (unknown origin) incubated for 30 mins in presence of BSA and DTT by fluorescence assay. The method, boiled down: as §1

The target of assay [7] is Histone deacetylase 1 (Homo sapiens, UniProt Q13547). The experiment in a line: Inhibition of HDAC1 (unknown origin) incubated for 30 mins in presence of BSA and DTT by fluorescence assay.
The target in assay [8] is T4, Histone deacetylase 9. The experiment in a line: Inhibition of HDAC9 (unknown origin) at 1 uM incubated for 30 mins in presence of BSA and in absence of DTT by fluorescence assay. In outline: (§2)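 Purified-HDAC assay, single point: percent inhibition read at 1 μM, the highest concentration tested.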
The target in assay [9] is T3, Histone deacetylase 5. The experiment in a line: Inhibition of HDAC5 (unknown origin) at 1 uM incubated for 30 mins in presence of BSA and in absence of DTT by fluorescence assay. The method, boiled down:
as §2

Assay [10] deals with T4, Histone deacetylase 9. Put plainly: Inhibition of HDAC9 (unknown origin) incubated for 30 mins in presence of BSA and in absence of DTT by fluorescence assay.
Assay [11] deals with T7, Histone deacetylase 4 (Homo sapiens, UniProt P56524). Put plainly: Inhibition of HDAC4 (unknown origin) at 1 uM incubated for 30 mins in presence of BSA and in absence of DTT by fluorescence assay. The method, boiled down:
as §2

Assay [12] deals with T3, Histone deacetylase 5. The experiment in a line: Inhibition of HDAC5 (unknown origin) incubated for 30 mins in presence of BSA and in absence of DTT by fluorescence assay.
The target in assay [13] is T7, Histone deacetylase 4. The experiment in a line: Inhibition of HDAC4 (unknown origin) incubated for 30 mins in presence of BSA and in absence of DTT by fluorescence assay.
The target in assay [14] is T8, Histone deacetylase 7 (Homo sapiens, UniProt Q8WUI4).
T8 sequence (Q8WUI4 whole entry): T1 sequence (whole entry)
Put plainly: Inhibition of HDAC7 (unknown origin) incubated for 30 mins in presence of BSA and in absence of DTT by fluorescence assay.

The target in assay [15] is T1, Histone deacetylase 7 (Homo sapiens). The experiment in a line: Inhibition of HDAC7 (unknown origin) at 1 uM incubated for 30 mins in presence of BSA and in absence of DTT by fluorescence assay. The method, boiled down:
as §2

The nature of assay [16]: Antiproliferative activity against human HCT116 cells after 48 hrs in absence of DTT by MTT assay. As to conditions: HCT-116, 48 h. Type of assay: functional, cell-based.

T3 sequence (Q9UQL6 whole entry): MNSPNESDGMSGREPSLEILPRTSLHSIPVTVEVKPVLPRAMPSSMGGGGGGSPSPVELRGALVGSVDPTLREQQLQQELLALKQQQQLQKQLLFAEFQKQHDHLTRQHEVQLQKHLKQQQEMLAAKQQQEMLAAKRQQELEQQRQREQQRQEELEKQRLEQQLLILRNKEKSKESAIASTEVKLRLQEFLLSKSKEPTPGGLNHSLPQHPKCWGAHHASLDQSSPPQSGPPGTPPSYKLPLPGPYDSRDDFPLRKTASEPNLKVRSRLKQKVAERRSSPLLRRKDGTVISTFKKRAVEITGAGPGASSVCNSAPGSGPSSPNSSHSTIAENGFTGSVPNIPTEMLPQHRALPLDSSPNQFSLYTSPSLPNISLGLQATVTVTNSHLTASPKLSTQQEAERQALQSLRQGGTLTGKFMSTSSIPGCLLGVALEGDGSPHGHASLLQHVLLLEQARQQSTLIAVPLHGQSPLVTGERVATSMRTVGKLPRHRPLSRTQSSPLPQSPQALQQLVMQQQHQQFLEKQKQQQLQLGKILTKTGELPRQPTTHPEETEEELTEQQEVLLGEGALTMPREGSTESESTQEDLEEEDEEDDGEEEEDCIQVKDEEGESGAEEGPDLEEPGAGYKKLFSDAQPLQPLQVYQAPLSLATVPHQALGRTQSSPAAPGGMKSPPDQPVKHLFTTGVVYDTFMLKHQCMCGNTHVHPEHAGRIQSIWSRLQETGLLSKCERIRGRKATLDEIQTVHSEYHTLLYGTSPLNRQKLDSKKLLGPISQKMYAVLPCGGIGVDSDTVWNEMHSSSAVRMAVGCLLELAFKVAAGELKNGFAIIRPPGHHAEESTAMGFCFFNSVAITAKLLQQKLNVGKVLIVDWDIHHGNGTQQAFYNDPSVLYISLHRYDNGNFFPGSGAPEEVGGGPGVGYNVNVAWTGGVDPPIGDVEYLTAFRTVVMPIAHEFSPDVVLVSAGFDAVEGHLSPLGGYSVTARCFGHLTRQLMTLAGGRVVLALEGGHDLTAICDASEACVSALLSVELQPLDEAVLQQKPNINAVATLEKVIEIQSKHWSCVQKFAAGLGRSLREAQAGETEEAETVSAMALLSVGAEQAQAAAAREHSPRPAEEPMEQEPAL
T4 sequence (Q9UKV0 whole entry): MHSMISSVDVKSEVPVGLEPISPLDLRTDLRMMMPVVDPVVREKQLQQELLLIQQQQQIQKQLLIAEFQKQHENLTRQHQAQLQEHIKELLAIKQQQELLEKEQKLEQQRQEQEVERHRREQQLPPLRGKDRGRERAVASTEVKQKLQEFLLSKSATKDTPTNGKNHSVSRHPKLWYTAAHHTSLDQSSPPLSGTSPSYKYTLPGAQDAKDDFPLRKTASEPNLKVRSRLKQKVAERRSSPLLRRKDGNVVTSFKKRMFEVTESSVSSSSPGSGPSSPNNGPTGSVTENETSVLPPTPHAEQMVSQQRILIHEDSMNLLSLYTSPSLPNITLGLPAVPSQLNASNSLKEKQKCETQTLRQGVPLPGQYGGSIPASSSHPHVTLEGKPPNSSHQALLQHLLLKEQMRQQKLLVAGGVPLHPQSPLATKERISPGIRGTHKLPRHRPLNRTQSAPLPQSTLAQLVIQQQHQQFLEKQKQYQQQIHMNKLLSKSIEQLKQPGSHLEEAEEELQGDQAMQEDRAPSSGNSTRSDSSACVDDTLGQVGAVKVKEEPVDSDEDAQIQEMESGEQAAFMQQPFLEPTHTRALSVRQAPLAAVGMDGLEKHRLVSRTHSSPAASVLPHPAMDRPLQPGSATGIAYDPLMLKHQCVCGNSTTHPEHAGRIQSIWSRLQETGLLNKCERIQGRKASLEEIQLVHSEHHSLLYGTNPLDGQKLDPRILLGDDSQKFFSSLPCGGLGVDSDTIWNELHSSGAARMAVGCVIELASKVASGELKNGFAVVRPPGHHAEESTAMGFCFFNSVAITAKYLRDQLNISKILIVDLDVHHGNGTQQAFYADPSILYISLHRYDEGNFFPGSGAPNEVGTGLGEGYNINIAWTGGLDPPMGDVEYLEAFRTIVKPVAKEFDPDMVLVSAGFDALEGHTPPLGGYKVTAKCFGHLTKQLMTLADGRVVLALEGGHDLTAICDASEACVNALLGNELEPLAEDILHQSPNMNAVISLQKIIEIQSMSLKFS
T7 sequence (P56524 whole entry): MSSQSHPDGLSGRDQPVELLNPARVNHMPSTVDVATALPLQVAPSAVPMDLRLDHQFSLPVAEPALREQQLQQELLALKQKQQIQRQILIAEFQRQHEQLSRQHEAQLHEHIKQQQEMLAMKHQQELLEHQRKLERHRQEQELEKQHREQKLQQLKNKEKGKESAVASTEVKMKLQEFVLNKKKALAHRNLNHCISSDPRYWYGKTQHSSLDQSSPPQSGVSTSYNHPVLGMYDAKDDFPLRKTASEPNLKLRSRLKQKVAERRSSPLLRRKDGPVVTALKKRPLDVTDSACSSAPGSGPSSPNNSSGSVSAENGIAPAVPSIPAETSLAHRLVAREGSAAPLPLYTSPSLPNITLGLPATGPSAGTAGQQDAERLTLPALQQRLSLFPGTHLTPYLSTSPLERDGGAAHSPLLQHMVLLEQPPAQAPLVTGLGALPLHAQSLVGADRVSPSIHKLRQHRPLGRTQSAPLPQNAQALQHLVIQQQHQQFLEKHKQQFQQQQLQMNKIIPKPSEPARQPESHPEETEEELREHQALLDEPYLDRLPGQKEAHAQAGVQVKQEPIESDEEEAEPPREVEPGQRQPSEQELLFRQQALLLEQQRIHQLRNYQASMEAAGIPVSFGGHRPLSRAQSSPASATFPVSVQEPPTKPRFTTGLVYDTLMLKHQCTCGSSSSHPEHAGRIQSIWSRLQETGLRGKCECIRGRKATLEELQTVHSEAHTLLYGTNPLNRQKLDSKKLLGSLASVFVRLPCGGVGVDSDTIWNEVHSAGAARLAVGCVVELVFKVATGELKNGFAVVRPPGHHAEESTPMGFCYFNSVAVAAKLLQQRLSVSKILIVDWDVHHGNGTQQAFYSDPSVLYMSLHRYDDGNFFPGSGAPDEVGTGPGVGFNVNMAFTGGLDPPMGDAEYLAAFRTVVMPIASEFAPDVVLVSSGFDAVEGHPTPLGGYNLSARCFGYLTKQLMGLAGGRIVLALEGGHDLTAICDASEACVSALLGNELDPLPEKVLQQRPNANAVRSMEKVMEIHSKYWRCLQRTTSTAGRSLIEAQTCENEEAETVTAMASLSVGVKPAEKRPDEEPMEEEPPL
Histone deacetylase 1, sequence (Q13547 whole entry): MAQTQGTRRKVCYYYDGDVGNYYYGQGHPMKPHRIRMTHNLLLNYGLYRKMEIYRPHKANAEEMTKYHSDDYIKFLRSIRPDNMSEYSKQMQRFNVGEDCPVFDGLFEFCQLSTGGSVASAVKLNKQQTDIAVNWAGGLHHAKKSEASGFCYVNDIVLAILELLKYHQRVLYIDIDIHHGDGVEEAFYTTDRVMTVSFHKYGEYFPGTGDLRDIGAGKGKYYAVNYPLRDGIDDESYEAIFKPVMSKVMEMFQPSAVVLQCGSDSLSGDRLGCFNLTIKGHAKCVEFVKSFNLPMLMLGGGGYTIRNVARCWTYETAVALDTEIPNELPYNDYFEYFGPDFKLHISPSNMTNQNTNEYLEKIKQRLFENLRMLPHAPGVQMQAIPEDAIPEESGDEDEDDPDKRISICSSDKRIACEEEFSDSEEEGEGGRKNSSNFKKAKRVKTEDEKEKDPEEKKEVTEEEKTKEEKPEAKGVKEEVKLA

For the molecule `C/C=C1\NC(=O)[C@H]2CSSCC/C=C/[C@H](CC(=O)N[C@H](C(C)C)C(=O)N2)OC(=O)[C@H](C(C)C)NC1=O` [ROMIDEPSIN], the inhibition in assay [1] is 34%; in assay [2], 36%; in assay [3], 22%; in assay [4], 45%; in assay [5], 45%. Also, the 50% inhibitory concentration (IC50) worked out at 900 pM in assay [6] and 800 pM in assay [7].
As for `CC(C)[C@H]1NC(=O)[C@]2(C)CSC(=N2)c2csc(n2)CNC(=O)C[C@@H](/C=C/CCS)OC1=O` [LARGAZOLE THIOL], the inhibition in assay [8], in [9], in assay [11] and in assay [15] was less than 20% throughout. For the same molecule, the 50% inhibitory concentration (IC50) entry in assay [10] was “Not Active”; in assay [12], “Not Active”; in assay [13], “Not Active”; in assay [14] it was “Not Active”; in assay [16], 5900 pM.
